Assay results from different studies.
Compare with care: the assays were run in different laboratories.
PIK3CA E545A: Phosphatidylinositol 4,5-bisphosphate 3-kinase catalytic subunit alpha isoform (PIK3CA, Homo sapiens, UniProt P42336, E545A)
PIK3CA I800L: Phosphatidylinositol 4,5-bisphosphate 3-kinase catalytic subunit alpha isoform (PIK3CA, Homo sapiens, UniProt P42336, I800L)
PIK3CA Q546K: Phosphatidylinositol 4,5-bisphosphate 3-kinase catalytic subunit alpha isoform (PIK3CA, Homo sapiens, UniProt P42336, Q546K)
PIK3CA E545K: Phosphatidylinositol 4,5-bisphosphate 3-kinase catalytic subunit alpha isoform (PIK3CA, Homo sapiens, UniProt P42336, E545K)
PIK3CA H1047Y: Phosphatidylinositol 4,5-bisphosphate 3-kinase catalytic subunit alpha isoform (PIK3CA, Homo sapiens, UniProt P42336, H1047Y)
PIK3CA C420R: Phosphatidylinositol 4,5-bisphosphate 3-kinase catalytic subunit alpha isoform (PIK3CA, Homo sapiens, UniProt P42336, C420R)
PIK3CA: Phosphatidylinositol 4,5-bisphosphate 3-kinase catalytic subunit alpha isoform (PIK3CA, Homo sapiens, UniProt P42336)
PIK3CA E542K: Phosphatidylinositol 4,5-bisphosphate 3-kinase catalytic subunit alpha isoform (PIK3CA, Homo sapiens, UniProt P42336, E542K)
PIK3CA H1047L: Phosphatidylinositol 4,5-bisphosphate 3-kinase catalytic subunit alpha isoform (PIK3CA, Homo sapiens, UniProt P42336, H1047L)

Compound	target	read-out	method	tested at	remaining binding [%]
O=C(Nc1c[nH]nc1C(=O)NC1CCNCC1)c1cc(F)cc(F)c1	PIK3CA E545A	binding	competition with immobilised ligand	1 µM	100
COc1cnc(Nc2cccc(S(N)(=O)=O)c2)nc1N1CCN(c2ccccc2)C(=O)C1	PIK3CA I800L	binding	competition with immobilised ligand	1 µM	59
CS(=O)(=O)c1cc(C2(NC(=O)c3cncc4c3cnn4-c3ccc(F)cc3)CC2)ccn1	PIK3CA Q546K	cell-free assay	competition with immobilised ligand	1 µM	66
O=C(NCCCN1CCOCC1)c1ccc(Nc2nccc(-c3cc4ccccc4s3)n2)cc1	PIK3CA E545K	binding	competition with immobilised ligand	1 µM	40
CN1CCN(c2ccc(Nc3nccc(-c4cccc([N+](=O)[O-])c4)n3)cc2C(F)(F)F)CC1	PIK3CA Q546K	binding	–	10 µM	37
CN(CCCC(F)(F)F)c1nccc(-c2cnn3ncccc23)n1	PIK3CA H1047Y	binding	–	1 µM	100
Cc1c(NC(=O)c2cc(C(N)=O)nc3cc(F)ccc23)c(C(F)(F)F)nn1Cc1ccc(C(C)(C)C)cc1	PIK3CA C420R	cell-free assay	competition with immobilised ligand	1 µM	100
CNC(=O)[C@@H]1CC[C@@H](n2c(-c3ccc4cnccc4c3)nc3ccc(C(=O)NCc4cccc(C(N)=O)c4)cc32)C1	PIK3CA I800L	binding	competition with immobilised ligand	1 µM	85
O=C(c1ccc(Nc2ncc(Cl)c(-c3cc4ccccc4s3)n2)cc1)N1CCC(N2CCCC2)CC1	PIK3CA Q546K	binding	competition with immobilised ligand	1 µM	90
CS(=O)(=O)CCNCc1ccc(-c2ccc3ncnc(Nc4ccc(OCc5cccc(F)c5)c(Cl)c4)c3c2)o1	PIK3CA	cell-free assay	competition with immobilised ligand	0.1 µM	98
F[C@@H]1CCN(c2nccc(-c3cnn4ncccc34)n2)C1	PIK3CA I800L	binding	–	1 µM	100
COc1ncc2cc3ccccc3nc2c1C#N	PIK3CA	cell-free assay	competition with immobilised ligand	5 µM	100
O=C1CCc2cc(Nc3cc(OC4CCOCC4)c([N+](=O)[O-])cc3Cl)ccc2N1	PIK3CA C420R	cell-free assay	competition with immobilised ligand	1 µM	97
CN1CCN(c2ccc(Nc3nccc(-c4ccccc4)n3)cc2C(F)(F)F)CC1	PIK3CA Q546K	binding	–	10 µM	68
Cc1c(NC(=O)c2cc(C(N)=O)nc3cc(F)ccc23)c(C(F)(F)F)nn1Cc1ccc(C#N)cc1	PIK3CA H1047Y	cell-free assay	competition with immobilised ligand	1 µM	86
c1cncc(-c2cccc(Nc3nccc(NC4CCCCC4)n3)c2)c1	PIK3CA E545K	binding	competition with immobilised ligand	10 µM	94
CN(C)c1ncc(F)c(-c2cnn3ncccc23)n1	PIK3CA I800L	binding	–	1 µM	46
O=C(NS(=O)(=O)c1ccc(NCC2CCOCC2)c([N+](=O)[O-])c1)c1ccc(N2CCN(Cc3ccc(C(F)(F)F)cc3-c3ccc(Cl)cc3)CC2)cc1Oc1cnc2[nH]ccc2c1	PIK3CA H1047Y	cell-free assay	competition with immobilised ligand	1 µM	67
CCN1CCN(Cc2ccc(C(=O)Nc3ccc(C)c(Oc4ccc5c(c4)CC(=O)N5)c3)cc2C(F)(F)F)CC1	PIK3CA H1047Y	binding	competition with immobilised ligand	1 µM	100

Compound	target	read-out	method	tested at	remaining binding [%]
CN(C)CC#Cc1ccc(OCCCc2sc(N3CCc4cccc(C(=O)Nc5nc6ccccc6s5)c4C3)nc2C(=O)O)c(F)c1	PIK3CA Q546K	cell-free assay	competition with immobilised ligand	1 µM	79
N[C@@H]1CCN(c2nccc(-c3cnn4ncccc34)n2)C1	PIK3CA Q546K	binding	–	1 µM	100
O=C(c1ccc(Nc2ncc(Cl)c(-c3ccc(Cl)s3)n2)cc1)N1CCC(N2CCCC2)CC1	PIK3CA E542K	binding	competition with immobilised ligand	1 µM	100
Nc1ncc2c(n1)-c1c([nH]c3ccc(C#CC4CC4)cc13)CCCC2	PIK3CA Q546K	binding	competition with immobilised ligand	1 µM	98
C[C@@H]1CN(c2cc(-c3n[nH]c4ccc(OC5(C)CC5)cc34)ncn2)C[C@H](C)O1	PIK3CA H1047L	cell-free assay	competition with immobilised ligand	0.1 µM	87
C[C@H]1CCN(c2nccc(-c3cnn4ncccc34)n2)C1	PIK3CA I800L	binding	–	1 µM	95
O=C(c1ccc(Nc2nccc(-c3cc4ccccc4s3)n2)cc1)N1CCC(N2CCCC2)CC1	PIK3CA C420R	binding	competition with immobilised ligand	1 µM	88
C=CC(=O)N1CCC(C(=O)NCC(=O)N2CCN(c3nc(-c4cnc(N)nc4C(F)F)nc(N4CCOCC4)n3)CC2)CC1	PIK3CA E545A	binding	competition with immobilised ligand	1 µM	0.5
O=C(NCCCN1CCOCC1)c1ccc(Nc2ncc(Cl)c(-c3ccc(Cl)s3)n2)cc1	PIK3CA E545K	binding	competition with immobilised ligand	1 µM	71
O=C(NCC1CCOCC1)c1n[nH]cc1NC(=O)c1c(F)cccc1F	PIK3CA E542K	binding	competition with immobilised ligand	1 µM	78
C[C@@H](c1ccc(-n2cnc3c(N)ncnc32)cc1)N1CCc2nn(C)c(Cc3ccccc3)c2C1=O	PIK3CA I800L	binding	competition with immobilised ligand	0.1 µM	71
CN(c1nccc(-c2cnn3ncccc23)n1)C1CC1	PIK3CA H1047L	binding	–	1 µM	100
COc1cnc(Nc2cccc(S(N)(=O)=O)c2)nc1N1CCN(c2ccccc2)CC1	PIK3CA Q546K	binding	competition with immobilised ligand	1 µM	70
CCCOc1ccc([C@H]2[C@H](C(=O)O)[C@@H](c3ccc4c(c3)OCO4)CN2CC(=O)Nc2c(CC)cccc2CC)cc1	PIK3CA I800L	cell-free assay	competition with immobilised ligand	1 µM	81
CN(C)c1nccc(-c2cnn3ncccc23)n1	PIK3CA C420R	binding	–	1 µM	100
FC(F)(F)Oc1cccc(-c2cnc3ccc(-c4ccncc4)nn23)c1	PIK3CA	cell-free assay	competition with immobilised ligand	5 µM	35
CN(C)c1nccc(-c2cnc3ncccn23)n1	PIK3CA E545A	binding	–	1 µM	90
Cc1ccc(NC(=O)c2ccc(CN3CCN(C)CC3)cc2)cc1Nc1nccc(-c2cccnc2)n1	PIK3CA	cell-free assay	competition with immobilised ligand	0.1 µM	100
